Like-named read-outs stand apart in the source and are kept apart here.
Tests used:
[1] = Mice body weight in the 5FU combination study; assay type: in vivo, Balb/c mice harboring LoVo xenografts; conditions: 5FU 15 mg/kg/3 days i.p.; 17-day treatment
Method in brief: (§1)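 LoVo-xenograft mice with all tumors above 50 mm3 were dosed i.p. for 20 days: 10 mL/kg/day, 5 mg/kg/day, and/or 5FU 15 mg/kg every 3 days. Body weight and tumor axes were recorded daily; tumor volume = 1/2 × a × b². Tumors were resected after treatment. Weight change was read after 17 days; mean ± SEM.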

[2] = system: LoVo colon cancer xenograft; assay: Xenograft tumor growth, SMI combined with 5FU, 14-day treatment; assay type: in vivo, Balb/c nude mice; conditions: compared to vehicle treated group; SMI 10 mL/kg/day, 5FU 15 mg/kg/3 days i.p., 14 days
LoVo xenografts = assay: Xenograft tumor growth, SMI or Rd combined with 5FU, 20-day treatment; assay type: in vivo, Balb/c mice; conditions: compared to vehicle + saline; SMI 10 mL/kg/day, Rd 5 mg/kg/day, 5FU 15 mg/kg/3 days i.p., 20 days
Method in brief: as §1

[3] = assay type: in vivo, mice harboring xenograft tumors; conditions: after intraperitoneal injection of Rb1, Rc, or Rd; data not shown
FGF = assay: ELISA of FGF secretion in tumors; assay type: in vivo, Balb/c mice harboring LoVo xenografts; conditions: 15 days i.p.; SMI, Rd-H 5 mg/kg, Rb1, Rg1; vs vehicle
Method in brief: (§2)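 Mice received test compound i.p. for 15 days. Tumors were harvested 20 min after the final dose and homogenized in RIPA buffer. VEGF and FGF were quantified by ELISA kit and normalized to protein content measured by BCA assay. Compared with vehicle.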

VEGF = assay: ELISA of VEGF secretion in tumors; assay type: in vivo, Balb/c mice harboring LoVo xenografts; conditions: 15 days i.p.; SMI, Rd-H 5 mg/kg, Rb1, Rg1; vs vehicle
Method in brief: as §2

[4] = assay type: in vivo, Balb/c nude mice harboring LoVo xenografts; conditions: for AUC0–∞ ratio Multiple/Single in tumors: 8-day vs single SMI 10 mL/kg/day i.p.
[5] = Constituent ratio of ginsenosides in SMI, plasma, tumor and endothelial cells; assay type: in vivo, Balb/c nude mice harboring LoVo xenografts; conditions: 20 min after 15-day SMI treatment
Method in brief: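 Tissues were sampled 20 min after the last dose of a 15-day i.p. course. Tumors were digested 1 h in DMEM with collagenase I (2 mg/mL) and DNase I (0.1 mg/mL), then strained through 40 μm mesh. CD31+ cells were enriched with PE anti-mouse CD31 and anti-PE magnetic particles, with purity checked by CD45/viability flow cytometry; n = 3. Each ratio = concentration of the constituent / summed eight ginsenosides.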

[6] = assay type: in vivo, Balb/c nude mice harboring LoVo xenografts; conditions: for Cmax / Tmax: Balb/c nude, mouse, plasma, ip; for AUC0–∞ in plasma relative to those of Re, Rg1, Rg3 and Ro: after single or multiple SMI administration
Method in brief: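 Male LoVo-xenograft nude mice (6 weeks old) received 10 mL/kg i.p., either once or daily for 8 days. Blood (~0.1 mL) was drawn from the oculi chorioideae vein into heparin tubes between 5 min and 96 h after the last dose, 5 mice per time point. Plasma was spun at 8000 rpm for 5 min and extracted with methanol. AUC0–∞ and the multiple/single ratio were derived.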

[7] = after eight days of SMI 10 mL/kg/day i.p.
[8] = single dose of SMI 10 mL/kg i.p.

O=c1[nH]cc(F)c(=O)[nH]1 [5FU, 5-fluorouracil]
Suppression of the increase of mice body weight [1]: 65% | Suppression of tumor growth [2]: 49.0% | Suppression of tumor growth (LoVo xenografts): 17%

CC(C)=CCC[C@](C)(O[C@@H]1O[C@H](CO)[C@@H](O)[C@H](O)[C@H]1O)[C@H]1CC[C@]2(C)[C@@H]1[C@H](O)C[C@@H]1[C@@]3(C)CC[C@H](O)C(C)(C)[C@@H]3CC[C@]12C [CK, compound K]
Detection in plasma or tumor tissues [3]: neither Rg3 nor CK could be detected

CC(C)=CCC[C@](C)(O[C@@H]1O[C@H](CO[C@@H]2O[C@H](CO)[C@@H](O)[C@H](O)[C@H]2O)[C@@H](O)[C@H](O)[C@H]1O)[C@H]1CC[C@]2(C)[C@@H]1[C@H](O)C[C@@H]1[C@@]3(C)CC[C@H](O[C@@H]4O[C@H](CO)[C@@H](O)[C@H](O)[C@H]4O[C@@H]4O[C@H](CO)[C@@H](O)[C@H](O)[C@H]4O)C(C)(C)[C@@H]3CC[C@]12C [Rb1, ginsenoside Rb1]
Suppression of the secretion of FGF in tumors (FGF): 99% | Reduction of the secretion of VEGF in tumors (VEGF): 15% | AUC0–∞ ratio Multiple/Single in tumors [4]: 1.64 | Constituent ratio in TECs [5]: 14.9% | Constituent ratio in plasma [5]: 34.5% | Constituent ratio in tumor tissues [5]: 21.9% | Cmax ([6]; 10 mL/kg): 20600 ng/mL | Tmax ([6]; 10 mL/kg): 60 min | Cmax ([6]; 10 mL/kg/day): 49400 ng/mL | Tmax ([6]; 10 mL/kg/day): 120 min | AUC0–∞ in plasma relative to those of Re, Rg1, Rg3 and Ro [6]: more than 20 times

CC(C)=CCC[C@](C)(O[C@@H]1O[C@H](CO[C@@H]2O[C@@H](CO)[C@H](O)[C@H]2O)[C@@H](O)[C@H](O)[C@H]1O)[C@H]1CC[C@]2(C)[C@@H]1[C@H](O)C[C@@H]1[C@@]3(C)CC[C@H](O[C@@H]4O[C@H](CO)[C@@H](O)[C@H](O)[C@H]4O[C@@H]4O[C@H](CO)[C@@H](O)[C@H](O)[C@H]4O)C(C)(C)[C@@H]3CC[C@]12C [Rc]
AUC0–∞ ratio Multiple/Single in tumors [4]: 5.67 | Cmax ([6]; 10 mL/kg): 7800 ng/mL | Tmax ([6]; 10 mL/kg): 240 min | Cmax ([6]; 10 mL/kg/day): 16900 ng/mL | Tmax ([6]; 10 mL/kg/day): 120 min | AUC0–∞ in plasma relative to those of Re, Rg1, Rg3 and Ro [6]: more than 20 times

CC(C)=CCC[C@](C)(O[C@@H]1O[C@H](CO)[C@@H](O)[C@H](O)[C@H]1O)[C@H]1CC[C@]2(C)[C@@H]1[C@H](O)C[C@@H]1[C@@]3(C)CC[C@H](O)C(C)(C)[C@@H]3[C@@H](O[C@@H]3O[C@H](CO)[C@@H](O)[C@H](O)[C@H]3O[C@@H]3O[C@@H](C)[C@H](O)[C@@H](O)[C@H]3O)C[C@]12C [Re]
Cmax ([6]; 10 mL/kg): 1600 ng/mL | Tmax ([6]; 10 mL/kg): 10 min | Cmax ([6]; 10 mL/kg/day): 1300 ng/mL | Tmax ([6]; 10 mL/kg/day): 10 min

CC(C)=CCC[C@](C)(O[C@@H]1O[C@H](CO)[C@@H](O)[C@H](O)[C@H]1O)[C@H]1CC[C@]2(C)[C@@H]1[C@H](O)C[C@@H]1[C@@]3(C)CC[C@H](O)C(C)(C)[C@@H]3[C@@H](O[C@@H]3O[C@H](CO)[C@@H](O)[C@H](O)[C@H]3O)C[C@]12C [Rg1]
Suppression of the secretion of FGF in tumors (FGF): 97% | Reduction of the secretion of VEGF in tumors (VEGF): 1% | Cmax ([6]; 10 mL/kg): 2000 ng/mL | Tmax ([6]; 10 mL/kg): 10 min | Cmax ([6]; 10 mL/kg/day): 2100 ng/mL | Tmax ([6]; 10 mL/kg/day): 10 min

CC(C)=CCC[C@](C)(O)[C@H]1CC[C@]2(C)[C@@H]1[C@H](O)C[C@@H]1[C@@]3(C)CC[C@H](O[C@@H]4O[C@H](CO)[C@@H](O)[C@H](O)[C@H]4O[C@@H]4O[C@H](CO)[C@@H](O)[C@H](O)[C@H]4O)C(C)(C)[C@@H]3CC[C@]12C [Rg3]
Detection in tumors over time ([4]; 20 min, 2, 12, 24, 96 h after single or multiple SMI administration): could not be identified at any time | Detection in plasma or tumor tissues [3]: neither Rg3 nor CK could be detected | Cmax in plasma [6, 7]: 300 ng/mL | Time of maximum concentration in plasma [6, 7]: 20 min | Cmax in plasma [6, 8]: 100 ng/mL | Time of maximum concentration in plasma [6, 8]: 60 min

CC1(C)CC[C@]2(C(=O)O[C@@H]3O[C@H](CO)[C@@H](O)[C@H](O)[C@H]3O)CC[C@]3(C)C(=CC[C@@H]4[C@@]5(C)CC[C@H](O[C@@H]6O[C@H](C(=O)O)[C@@H](O)[C@H](O)[C@H]6O[C@@H]6O[C@H](CO)[C@@H](O)[C@H](O)[C@H]6O)C(C)(C)[C@@H]5CC[C@]43C)[C@@H]2C1 [Ro, ginsenoside Ro]
AUC0–∞ ratio Multiple/Single in tumors [4]: 0.92 | Cmax in plasma [6, 7]: 3700 ng/mL | Time of maximum concentration in plasma [6, 7]: 20 min | Cmax in plasma [6, 8]: 3900 ng/mL | Time of maximum concentration in plasma [6, 8]: 60 min

Reference: publication PMC7564034 (Acta Pharmaceutica Sinica. B, 2019)
